Common to all, as to type: functional
The nature of experiment [1]: Induction of oxytocic activity in rat uterus. In outline: (§1)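 Purified analogues assayed for oxytocic, avian vasodepressor and rat pressor activity. Potency was measured against the U.S.P. posterior pituitary reference standard using a four-point assay design.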
For another experiment, the system named is Gallus gallus. The experiment can be described thus: Induction of vasodepressor activity in conscious chicken. In outline: as §1
Experiment [2] is filed under the species Rattus norvegicus. The experiment can be described thus: Effect on pressor activity in rat. In outline: as §1
For experiment [3], the species on record is Rattus norvegicus. The experiment can be described thus: Effect on rat blood pressure relative to bradykinin.
The species entered for experiment [4] is Rattus norvegicus. The experiment can be described thus: Effect on rat uterus activity relative to bradykinin.

Take `CC[C@H](C)[C@@H]1NC(=O)[C@H](Cc2ccc(O)cc2)NC(=O)[C@@H](N)CSSC[C@@H](C(=O)N2CCC[C@H]2C(=O)N[C@@H](CC(C)C)C(=O)NCC(N)=O)NC(=O)[C@H](CC(N)=O)NC(=O)[C@H](CCC(N)=O)NC1=O` [OXYTOCIN]: the Activity in experiment [1] came to 546 U/mg; in the experiment on Gallus gallus it was 507 U/mg; in the experiment listed under Rattus norvegicus [2] it was 3.1 U/mg.
Taken in the same sequence, the figures for `CC[C@H](C)[C@@H]1NC(=O)[C@H](Cc2ccc(O)cc2)NC(=O)[C@@H](N)CSSC[C@@H](C(=O)N2CSC[C@H]2C(=O)N[C@@H](CC(C)C)C(=O)NCC(N)=O)NC(=O)[C@H](CC(N)=O)NC(=O)[C@H](CCC(N)=O)NC1=O` were 1180 U/mg, 720 U/mg and 3.46 U/mg.
On the same counts, the results for `CC[C@H](C)[C@@H]1NC(=O)[C@H](Cc2ccc(O)cc2)NC(=O)CCSSC[C@@H](C(=O)N2CSC[C@H]2C(=O)N[C@@H](CC(C)C)C(=O)NCC(N)=O)NC(=O)[C@H](CC(N)=O)NC(=O)[C@H](CCC(N)=O)NC1=O` are 1538 U/mg, 2039 U/mg and 1.69 U/mg.
Turning to `N=C(N)NCCC[C@H](NC(=O)[C@H](Cc1ccccc1)NC(=O)[C@@H]1CCCN1C(=O)[C@H](CO)NC(=O)[C@H](Cc1ccccc1)NC(=O)CNC(=O)[C@@H]1CSCN1C(=O)[C@@H]1CCCN1C(=O)[C@@H](N)CCCNC(=N)N)C(=O)O`, the values for the Activity in the experiment listed under Rattus norvegicus [3] and in the experiment filed under Rattus norvegicus [4] were 26% and 46%, respectively.
For the molecule `CC[C@H](C)[C@@H]1NC(=O)[C@H](Cc2ccc(O)cc2)NC(=O)CCSSC[C@@H](C(=O)N2CCC[C@H]2C(=O)N[C@@H](CC(C)C)C(=O)NCC(N)=O)NC(=O)[C@H](CC(N)=O)NC(=O)[C@H](CCC(N)=O)NC1=O`, the Activity in experiment [1] is 803 U/mg; with Gallus gallus it was 975 U/mg; in the experiment filed under Rattus norvegicus [2] it was 1.44 U/mg.

Source of the values: ChEMBL document CHEMBL3271980, “Synthesis and some pharmacological properties of oxytocin analogues having L-thiazolidine-4-carboxylic acid in position 7” (1976).
